Series [1] concerns the target T1, Substance-P receptor (Homo sapiens, UniProt P25103). Kind of series: Displacement of [125I]SP from human NK1 receptor expressed in CHO cells. It counts as cell-based. In general terms: In a radioligand displacement assay an active substance lowers the binding of a labelled ligand.
The test system of series [2] is Gerbil, jird. Kind of series: Inhibition of agonist-induced foot tapping in iv dosed gerbil after 24 hrs. It counts as functional. Conditions: Meriones. Put shortly: (§1)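 Gerbils received the test compound by iv infusion, followed by a central (icv) injection of an NK1 agonist at a set time after infusion (0, 4 or 24 h). The agonist-induced foot-tapping response was monitored for blockade. Results are reported as % inhibition at a single dose (mpk) or as ED50.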

Another series deals with Cytochrome P450 2D6 (Homo sapiens, UniProt P10635). Kind of series: Inhibition of human CYP2D6. It counts as ADME.
Chain of Cytochrome P450 2D6 (P10635 whole entry): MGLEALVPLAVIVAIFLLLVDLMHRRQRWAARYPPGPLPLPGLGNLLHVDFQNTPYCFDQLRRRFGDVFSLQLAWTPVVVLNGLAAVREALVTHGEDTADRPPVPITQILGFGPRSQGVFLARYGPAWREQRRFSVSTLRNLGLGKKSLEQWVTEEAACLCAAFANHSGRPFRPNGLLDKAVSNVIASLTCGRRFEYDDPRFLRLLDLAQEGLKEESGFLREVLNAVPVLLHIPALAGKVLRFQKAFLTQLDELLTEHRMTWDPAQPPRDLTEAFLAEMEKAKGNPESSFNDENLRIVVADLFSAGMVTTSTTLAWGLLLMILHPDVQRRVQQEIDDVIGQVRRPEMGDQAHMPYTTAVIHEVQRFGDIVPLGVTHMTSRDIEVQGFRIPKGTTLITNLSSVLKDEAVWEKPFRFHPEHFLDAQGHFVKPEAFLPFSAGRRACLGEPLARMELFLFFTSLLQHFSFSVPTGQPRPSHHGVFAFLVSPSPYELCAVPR
A further series concerns the target Cytochrome P450 2C9 (Homo sapiens, UniProt P11712). Kind of series: Inhibition of human CYP2C9. It counts as ADME.
The next series concerns the target Cytochrome P450 3A4 (Homo sapiens, UniProt P08684). Kind of series: Inhibition of human CYP3A4. It counts as ADME.
In series [3] the target is T1, Substance-P receptor. Kind of series: Displacement of [125I]SP from human NK1 receptor expressed in CHO cells in presence of 50% human serum. It counts as cell-based.
For series [4], the system named is Gerbil, jird. Kind of series: Inhibition of agonist-induced foot tapping in iv dosed gerbil. The note with it: Meriones. It counts as functional. The gist of the method: as §1
Series [5] has as its system Gerbil, jird. Kind of series: Inhibition of agonist-induced foot tapping in gerbil at 2 mpk, iv after 24 hrs. The note with it: Meriones, 4 h, in the assay text read “after 4 hrs” for “after 24 hrs”. It is filed as functional. Put shortly:
as §1

Series [6] has as its system Gerbil, jird. Kind of series: Inhibition of agonist-induced foot tapping in gerbil at 6 mpk, iv after 24 hrs. It counts as functional. Conditions: Meriones. Put shortly:
as §1

A short description of series [7]: Half life in rat. It counts as ADME, organism-based. Conditions: in vivo.
Series [8] has as its system Gerbil, jird. Kind of series: Inhibition of agonist-induced foot tapping in gerbil at 3 mpk, iv after 24 hrs. It is filed as functional. Conditions: Meriones. Put shortly:
as §1

The record followed here is ChEMBL document CHEMBL1149712, “Pyrrolidine-carboxamides and oxadiazoles as potent hNK1 antagonists” (Bioorg Med Chem Lett, 2007).

T1 sequence (P25103 whole entry, the tested form may be a part): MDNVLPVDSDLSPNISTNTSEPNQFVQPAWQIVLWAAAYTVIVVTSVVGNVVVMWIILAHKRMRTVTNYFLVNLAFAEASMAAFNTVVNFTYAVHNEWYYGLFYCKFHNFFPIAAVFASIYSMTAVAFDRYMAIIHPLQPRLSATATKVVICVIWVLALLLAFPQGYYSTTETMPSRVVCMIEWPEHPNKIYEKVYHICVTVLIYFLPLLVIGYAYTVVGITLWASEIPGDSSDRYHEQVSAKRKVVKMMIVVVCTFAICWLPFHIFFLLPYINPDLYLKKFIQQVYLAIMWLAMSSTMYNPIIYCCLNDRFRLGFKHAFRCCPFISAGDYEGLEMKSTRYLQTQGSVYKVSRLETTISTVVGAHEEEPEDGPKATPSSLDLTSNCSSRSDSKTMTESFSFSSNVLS
Chain of Cytochrome P450 3A4 (P08684 whole entry): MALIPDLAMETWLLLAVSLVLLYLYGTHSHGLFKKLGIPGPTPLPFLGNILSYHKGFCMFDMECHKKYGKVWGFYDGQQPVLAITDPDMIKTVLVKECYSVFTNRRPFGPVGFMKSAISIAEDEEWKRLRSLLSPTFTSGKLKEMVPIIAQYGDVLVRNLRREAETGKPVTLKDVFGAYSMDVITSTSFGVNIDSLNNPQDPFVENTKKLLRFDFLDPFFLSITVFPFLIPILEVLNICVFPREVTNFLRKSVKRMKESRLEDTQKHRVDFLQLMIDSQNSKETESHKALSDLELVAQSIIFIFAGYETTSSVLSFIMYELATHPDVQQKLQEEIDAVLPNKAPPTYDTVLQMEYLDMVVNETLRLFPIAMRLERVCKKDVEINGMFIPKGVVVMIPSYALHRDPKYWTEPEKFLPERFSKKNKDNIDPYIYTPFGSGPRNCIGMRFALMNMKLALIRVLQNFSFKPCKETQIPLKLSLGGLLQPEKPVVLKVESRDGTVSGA
Chain of Cytochrome P450 2C9 (P11712 whole entry): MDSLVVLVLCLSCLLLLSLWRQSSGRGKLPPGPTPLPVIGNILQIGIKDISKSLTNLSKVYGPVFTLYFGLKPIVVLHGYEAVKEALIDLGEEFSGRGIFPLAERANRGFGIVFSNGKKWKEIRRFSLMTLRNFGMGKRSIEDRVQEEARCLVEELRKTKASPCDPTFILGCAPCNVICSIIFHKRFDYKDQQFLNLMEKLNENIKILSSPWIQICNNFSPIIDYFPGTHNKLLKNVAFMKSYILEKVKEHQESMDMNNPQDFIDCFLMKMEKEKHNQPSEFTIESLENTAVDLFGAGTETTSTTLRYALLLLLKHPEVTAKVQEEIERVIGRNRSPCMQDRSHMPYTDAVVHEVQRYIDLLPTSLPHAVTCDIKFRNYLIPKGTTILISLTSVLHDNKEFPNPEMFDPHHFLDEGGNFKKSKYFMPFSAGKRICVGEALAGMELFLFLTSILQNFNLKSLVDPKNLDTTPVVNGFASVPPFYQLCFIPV

On Substance-P receptor [1], `CN(Cc1cc(C(F)(F)F)cc(C(F)(F)F)c1)C(=O)[C@H]1CN(C(=O)NC2CCCCC2)C[C@@H]1c1ccccc1` came in with an IC50 of 0.79 nM.

Turning to `CN(Cc1cc(C(F)(F)F)cc(C(F)(F)F)c1)C(=O)[C@H]1CN(C(=O)C2CCNCC2)C[C@@H]1c1ccccc1`, at Substance-P receptor [1], the IC50 stood at 4.1 nM.

For the compound `Cc1cnc(C(=O)N2C[C@H](C(=O)N(C)Cc3cc(C(F)(F)F)cc(C(F)(F)F)c3)[C@@H](c3ccc(F)cc3C)C2)cn1`, the ED50 with Gerbil, jird [2] is 6 mg/kg; with Gerbil, jird [4], 6 mg/kg. In addition, the IC50 was determined as 73000 nM at Cytochrome P450 2D6; 43000 nM on Cytochrome P450 2C9; 11000 nM against Cytochrome P450 3A4; 0.09 nM on Substance-P receptor [1]; 8 nM at Substance-P receptor [3].

On Substance-P receptor [1], `CN(Cc1cc(C(F)(F)F)cc(C(F)(F)F)c1)C(=O)[C@H]1CN(C(=O)c2cncnc2)C[C@@H]1c1ccccc1` yielded an IC50 of 24 nM.

`CC(=O)N1CCC(C(=O)N2C[C@H](C(=O)N(C)Cc3cc(C(F)(F)F)cc(C(F)(F)F)c3)[C@H](c3ccccc3)C2)CC1` came in with an IC50 at Substance-P receptor [1] of 3.7 nM.

Regarding `CC(=O)N1CCC(C(=O)N2C[C@@H](C(=O)N(C)Cc3cc(C(F)(F)F)cc(C(F)(F)F)c3)[C@H](c3ccccc3)C2)CC1`, on Substance-P receptor [1], the IC50 amounted to 0.97 nM.

On Substance-P receptor [1], `CC(C)(C)OC(=O)N1CC[C@H](c2ccccc2)[C@@H](C(=O)NCc2cc(C(F)(F)F)cc(C(F)(F)F)c2)C1` came in with an IC50 of 450 nM.

In turn, `CN(Cc1cc(C(F)(F)F)cc(C(F)(F)F)c1)C(=O)[C@H]1CN(C(=O)OC(C)(C)C)C[C@@H]1c1ccccc1` returned an IC50 at Substance-P receptor [1] of 11 nM.

Take `CN(Cc1cc(C(F)(F)F)cc(C(F)(F)F)c1)C(=O)[C@H]1CN(C(=O)C2CCCCC2)C[C@@H]1c1ccccc1`: the IC50 at Substance-P receptor [1] stood at 0.68 nM.

On to `Cc1cnc(C(=O)N2C[C@H](C(=O)N(C)Cc3cc(C(F)(F)F)cc(C(F)(F)F)c3)[C@@H](c3ccccc3)C2)cn1`, for which the IC50 at Substance-P receptor [1] came to 0.58 nM.

`CC(C)(C)OC(=O)N1C[C@H](C(=O)NCc2cc(C(F)(F)F)cc(C(F)(F)F)c2)[C@@H](c2ccccc2)C1`: at Substance-P receptor [1], the IC50 stood at 142 nM.

For the compound `CC(=O)N1CCC(C(=O)N2C[C@H](C(=O)N(C)C(C)(C)c3cc(C(F)(F)F)cc(C(F)(F)F)c3)[C@@H](c3ccc(F)cc3C)C2)CC1`, the IC50 at Cytochrome P450 2D6 is 57000 nM; on Cytochrome P450 2C9, over 100000 nM; against Cytochrome P450 3A4 it was 49000 nM; on Substance-P receptor [1] it was 0.05 nM; on Substance-P receptor [3], 0.51 nM. Further, 2 mg/kg produced 100% inhibition in vivo in the series on Gerbil, jird [5]. This compound also came in with an inhibition in vivo at 6 mg/kg in the series on Gerbil, jird [6] of 2%.

`CC(=O)N1CCC(C(=O)N2C[C@H](C(=O)N(C)Cc3cc(C(F)(F)F)cc(C(F)(F)F)c3)[C@@H](c3ccc(F)cc3C)C2)CC1`: the IC50 came to 92000 nM against Cytochrome P450 2D6; 69000 nM on Cytochrome P450 2C9; 11000 nM on Cytochrome P450 3A4; 0.05 nM on Substance-P receptor [1]; 0.21 nM on Substance-P receptor [3]. For the same compound, in the series with Gerbil, jird [5], at 2 mg/kg the inhibition in vivo was 100%. Also, the inhibition in vivo at 6 mg/kg in the series with Gerbil, jird [6] is 24%.

In the series on Gerbil, jird [5], `CC(=O)N1CCC(C(=O)N2C[C@H](c3nc(C(C)(C)c4cc(C(F)(F)F)cc(C(F)(F)F)c4)no3)[C@@H](c3ccc(F)cc3C)C2)CC1` yielded an inhibition in vivo at 2 mg/kg of 92%. Also, testing at 6 mg/kg in the series on Gerbil, jird [6] gave an inhibition in vivo of 1%. The half-inhibitory concentration (IC50) at Substance-P receptor [1] came to 0.07 nM; at Substance-P receptor [3], 2.8 nM.

In the case of `CC(=O)N1CCC(C(=O)N2C[C@@H](c3nc(C(C)(C)c4cc(C(F)(F)F)cc(C(F)(F)F)c4)no3)[C@H](c3ccc(F)cc3C)C2)CC1`, testing at 6 mg/kg in the series with Gerbil, jird [6] gave an inhibition in vivo of 1%. For the same compound, the IC50 amounted to 0.17 nM on Substance-P receptor [1] and 20 nM on Substance-P receptor [3].

For the compound `CC(=O)N1CCC(C(=O)N2C[C@H](c3noc(C(C)(C)c4cc(C(F)(F)F)cc(C(F)(F)F)c4)n3)[C@@H](c3ccc(F)cc3C)C2)CC1`, the IC50 against Cytochrome P450 2D6 amounted to 63000 nM; at Cytochrome P450 2C9, 9000 nM; at Cytochrome P450 3A4 it was 100000 nM; on Substance-P receptor [1] it was 0.07 nM; at Substance-P receptor [3], 6 nM.

Compound `CC(=O)N1CCC(C(=O)N2C[C@@H](c3noc(C(C)(C)c4cc(C(F)(F)F)cc(C(F)(F)F)c4)n3)[C@H](c3ccc(F)cc3C)C2)CC1` came in with an inhibition in vivo at 6 mg/kg with Gerbil, jird [6] of 60%. The results for the IC50 at Substance-P receptor [1] and on Substance-P receptor [3] were 0.03 nM and 0.17 nM, respectively.

`CN(Cc1cc(C(F)(F)F)cc(C(F)(F)F)c1)C(=O)[C@H]1CN(CC2CCCCC2)C[C@@H]1c1ccccc1`: the IC50 at Substance-P receptor [1] is 62 nM.

As for `CN(Cc1cc(C(F)(F)F)cc(C(F)(F)F)c1)C(=O)[C@H]1CN(C(=O)N2CCCCC2)C[C@@H]1c1ccccc1`, on Substance-P receptor [1], the IC50 was 13 nM.

Turning to `CN(Cc1cc(C(F)(F)F)cc(C(F)(F)F)c1)C(=O)[C@H]1CN(C(=O)c2ncccn2)C[C@@H]1c1ccccc1`, the IC50 on Substance-P receptor [1] turned out to be 0.84 nM.

In turn, `CN(Cc1cc(C(F)(F)F)cc(C(F)(F)F)c1)C(=O)[C@H]1CN(C(=O)c2cnccn2)C[C@@H]1c1ccccc1` gave an IC50 on Substance-P receptor [1] of 0.74 nM.

`CN(Cc1cc(C(F)(F)F)cc(C(F)(F)F)c1)C(=O)[C@H]1CN(C(=O)c2ccncn2)C[C@@H]1c1ccccc1` had an IC50 on Substance-P receptor [1] of 3.4 nM.

Take `CC(=O)N1CCC(C(=O)N2C[C@H](C(=O)N(C)Cc3cc(C(F)(F)F)cc(C(F)(F)F)c3)[C@@H](c3ccccc3)C2)CC1` (stereo in doubt; 8c): the half-life in series [7] is 42 min. For the same compound, the IC50 is 24000 nM against Cytochrome P450 2D6; 26000 nM against Cytochrome P450 2C9; 18000 nM at Cytochrome P450 3A4; 0.42 nM on Substance-P receptor [1]; 4.5 nM at Substance-P receptor [3]. This compound registered an inhibition in vivo at 3 mg/kg in the series with Gerbil, jird [8] of 29%. In addition, in the series on Gerbil, jird [4], the ED50 was found to be 0.41 mg/kg.

For the compound `CC(=O)N1CCC(C(=O)N2C[C@H](C(=O)N(C)Cc3cc(C(F)(F)F)cc(C(F)(F)F)c3)[C@@H](c3ccccc3)C2)CC1` (stereo in doubt; 27), the IC50 at Substance-P receptor [1] was 0.12 nM.

For orientation: IC50 means the point on the concentration scale where inhibition reaches its midpoint. As usually defined, the ED50 is the dose at which the effect has come halfway, by size or by number of responders. The low end stands for an effect at a small dose, the high end for a need for a large dose. For orientation: inhibition in vivo means the percentage by which the read-out fell short of the control. As usually defined, the half-life is how long it takes for the measured level to halve. Read a high half-life as slow loss.
